Here are results for 5 compounds from ChEMBL document CHEMBL4130582, “Total Synthesis of Reniochalistatin E” (J Nat Prod, 2017).

Common to all, as to assay type: functional, cell-based
The subject of one assay is RPMI-8226. The assay can be described thus: Cytotoxicity against human RPMI8226 cells after 72 hrs by Alamar Blue assay. To be noted: RPMI-8226, 72 h. The essentials: (§1)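 Nonadherent cells in RPMI1640 + 10% FBS at 37 °C, 5% CO2. Compound from DMSO stock was diluted in media (31.6 nM to 200 μM) and plated in triplicate; cells (2000/well) were added afterwards. After 69 h, Alamar Blue was added for 3 h more; fluorescence read at ex 560/em 590 nm. Doxorubicin and etoposide served as positive controls. IC50 taken from ≥3 independent experiments.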
Background: Resazurin is reduced to fluorescent resorufin, in cell work by metabolically active cells.

Assay [1] can be described thus: Cytotoxicity against human MiaPaCa cells after 72 hrs by Alamar Blue assay. To be noted: MIA PaCa-2, 72 h. The essentials: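 Mia PaCa-2 in DMEM + 10% FBS at 37 °C, 5% CO2. Seeded 1500 cells/well and left to adhere 2−3 h, then given compound diluted from DMSO stock in media (31.6 nM to 200 μM), in triplicate. After 69 h, Alamar Blue was added for 3 h more; fluorescence read at ex 560/em 590 nm. Doxorubicin and etoposide served as positive controls, untreated wells as negative. IC50 taken from ≥3 independent experiments.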

The nature of assay [2]: Cytotoxicity against human MM1R cells after 72 hrs by Alamar Blue assay. As to conditions: MM.1R. The essentials: as §1
Another assay concerns HeLa. The assay can be described thus: Cytotoxicity against human HeLa cells after 72 hrs by Alamar Blue assay. Summed up:
(§2)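 A549 or HeLa cells in RPMI1640 + 10% FBS at 37 °C, 5% CO2. Seeded 1500 cells/well and left to adhere 2−3 h, then given compound diluted from DMSO stock in media (31.6 nM to 200 μM), in triplicate. After 69 h, Alamar Blue was added for 3 h more; fluorescence read at ex 560/em 590 nm. Doxorubicin and etoposide served as positive controls, untreated wells as negative. IC50 taken from ≥3 independent experiments.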

The test system of a further assay is A549. The assay can be described thus: Cytotoxicity against human A549 cells after 72 hrs by Alamar Blue assay. As to conditions: A549, 72 h. Summed up: as §2
A further assay relates to U-937. Briefly: Cytotoxicity against human U937 cells after 72 hrs by Alamar Blue assay. As to conditions: U-937, 72 h. The essentials: as §1

Residues, ends and D or L forms follow the SMILES beside them. *: point of attachment. Boc = CC(C)(C)OC(=O)*

As a reminder, the IC50 is the concentration at which inhibition is half-maximal. A high value points to a need for much substance.

As for `CC[C@H](C)[C@H](NC(=O)OC(C)(C)C)C(=O)N1CCC[C@H]1C(=O)N[C@@H](CC(C)C)C(=O)N[C@@H](Cc1c[nH]c2ccccc12)C(=O)N1CCC[C@H]1C(=O)N[C@H](C(=O)N[C@H](C(=O)N1CCC[C@H]1C(=O)OC)[C@@H](C)CC)C(C)C` (Boc-IPLWPVIP-OMe), the IC50 (in the assay with RPMI-8226; in assay [1]; in assay [2]; with HeLa; with A549; in the assay on U-937) was greater than 20 µM each time.
On to `CC[C@H](C)[C@H](NC(=O)[C@@H](NC(=O)[C@@H]1CCCN1C(=O)OC(C)(C)C)C(C)C)C(=O)N1CCC[C@H]1C(=O)N[C@H](C(=O)N1CCC[C@H]1C(=O)N[C@@H](CC(C)C)C(=O)N[C@@H](Cc1c[nH]c2ccccc12)C(=O)OC)[C@@H](C)CC` (Boc-PVIPIPLW-OMe), for which the IC50 in the assay with RPMI-8226 was greater than 20 µM; in assay [1], 19.1 µM; in assay [2], greater than 20 µM; in the assay with HeLa, greater than 20 µM; with A549, greater than 20 µM; in the assay with U-937, greater than 20 µM.
Turning to `CC[C@H](C)[C@@H]1NC(=O)[C@H](C(C)C)NC(=O)[C@@H]2CCCN2C(=O)[C@H](Cc2c[nH]c3ccccc23)NC(=O)[C@H](CC(C)C)NC(=O)[C@@H]2CCCN2C(=O)[C@H]([C@@H](C)CC)NC(=O)[C@@H]2CCCN2C1=O` (cyclo(IPIPLWPV)), the IC50 is 4.5 µM in the assay on RPMI-8226; greater than 20 µM in assay [1]; greater than 11.2 µM in assay [2]; 16.9 µM with HeLa; greater than 20 µM in the assay on A549; 12.4 µM in the assay on U-937.
Regarding H-IPLWPVIP-OH, the IC50 was 16.4 µM in the assay on RPMI-8226; greater than 20 µM in assay [1]; greater than 20 µM in assay [2]; 18.4 µM with HeLa; greater than 20 µM with A549; greater than 20 µM in the assay on U-937.
H-PVIPIPLW-OH: the IC50 in the assay with RPMI-8226 was greater than 20 µM; in assay [1], greater than 20 µM; in assay [2], greater than 20 µM; in the assay on HeLa it was greater than 20 µM; in the assay on A549, greater than 20 µM; with U-937, 9.5 µM.
